Measured values as given in ChEMBL document CHEMBL4732078 (Eur J Med Chem, 2021).
Active and inactive are the calls of the source. The calls are words filed in the database; no cut-off is given here.

Columns and labels:
[1] = molecular target: T1, Phosphatidylinositol 4,5-bisphosphate 3-kinase catalytic subunit alpha isoform (Homo sapiens, UniProt P42336); assay: Inhibition of human PI3Kalpha using PIP2 as substrate in presence of ATP measured after 30 mins by HTRF assay
Summary of the method: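 HTRF kit assay. Enzyme incubated with 10 μM PIP2; reaction started by adding ATP and run 30 min at room temperature, then stop solution and detection mix added and luminescence read. Compounds kept as 10 mM DMSO stocks.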

[2] = molecular target: RAF proto-oncogene serine/threonine-protein kinase (Homo sapiens, UniProt P04049, Y340D/Y341D); assay: Inhibition of human recombinant c-Raf Y340D/Y341D mutant (306 to end residues) using inactive MEK1 as substrate incubated for 40 mins in presence of [gamma33P-ATP] by radiometric scintillation counting analysis
[3] = molecular target: T1, Phosphatidylinositol 4,5-bisphosphate 3-kinase catalytic subunit alpha isoform; assay: Inhibition of PI3Kalpha in human Rh30 cells assessed as reduction in rhIGF1-stimulated AKT phosphorylation at Thr308 treated for 1 hr followed by incubation with IGF1 for 10 mins by western blot analysis; assay type: cell-based; details: dose 0.01-1 µM, time 70.0 min
Summary of the method: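 U87MG or Rh30 cells held 24 h in serum-free medium, exposed to compound for 1 h, then stimulated with 50 ng/ml IGF-I for 10 min. Lysates blotted for Akt, pAkt T308 and pAkt S473.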

MDA-MB-231 = assay: Antiproliferative activity against human MDA-MB-231 cells assessed as reduction in cell viability after 72 hrs by sulforhodamine B assay; assay type: functional, cell-based; details: MDA-MB-231, 72 h
Summary of the method: (§1)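 SRB assay. Exponentially growing cells seeded at 3000–5000/well, compounds added serially diluted after 24 h, cultured 72 h. Cells fixed with 10% TCA, stained with SRB, dye dissolved in 10 mM Tris-HCl, absorbance read at 560 nm. Inhibition = (ODcontrol − ODtreated)/ODcontrol × 100%. IC50 is the mean of at least three independent tests.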

SK-OV-3 [4] = assay: Antitumor activity against human SK-OV-3 cells xenografted in BALB/cA nude mouse assessed as tumor growth at 5 mg/kg, po administered once a day for 21 days and measured twice per week; assay type: functional; details: dose 5 mg/kg/day; time 21 day
Summary of the method: (§2)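 Female BALB/cA nude mice, 4–5 weeks old. SKOV-3 xenografts passaged once in vivo, then 1.5 mm³ fragments implanted s.c. in the right flank by trocar. At about 100 mm³ mice were randomized to vehicle or drug given orally once daily. Tumor size and body weight measured twice weekly; V = length × width²/2.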

SK-OV-3 [5] = assay: Antitumor activity against human SK-OV-3 cells xenografted in BALB/cA nude mouse assessed as tumor growth at 10 mg/kg, po administered once a day for 21 days and measured twice per week; assay type: functional; details: dose 10 mg/kg/day; time 21 day; summary of the method: as §2
SK-OV-3 [6] = assay: Antitumor activity against human SK-OV-3 cells xenografted in BALB/cA nude mouse assessed as tumor growth at 20 mg/kg, po administered once a day for 21 days and measured twice per week; assay type: functional; details: dose 20 mg/kg/day; time 21 day; summary of the method: as §2
[7] = Toxicity in 6 hrs fasted BALB/cA nude mouse xenografted with human SK-OV-3 cells assessed as blood glucose tolerance at 5 to 20 mg/kg, po administered once a day for 18 days and measured upto 2 hrs post-last dose by oral glucose tolerance test; assay type: organism-based; details: in vivo, 432 h, dose 5-20 mg/kg/day, time 18 day
Summary of the method: (§3)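 Female BALB/cA nude mice, 4–5 weeks old, carried s.c. SKOV-3 xenograft fragments. They were dosed orally once daily for 18 days with vehicle or compound, then fasted 6 h and given glucose orally at 2 g/kg. Blood was sampled at set times up to 2 h, and glucose was measured with a blood glucose meter.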

[8] = Metabolic stability in Beagle dog hepatocytes assessed as intrinsic clearance; assay type: ADME, cell-based, Canis lupus familiaris, Hepatocyte; details: read-out: CLH
[9] = Metabolic stability in mouse hepatocytes assessed as intrinsic clearance; assay type: ADME, cell-based, Hepatocyte; details: read-out: CLH
[10] = Cmax in rat at 10 mg/kg, po; assay type: ADME, organism-based; set-up: route oral, dose 10 mg/kg; details: in vivo
Summary of the method: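 Male rats given 10 mg/kg p.o.; Cmax and terminal half-life taken from the plasma concentration–time profile.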

[11] = Tmax in rat at 10 mg/kg, po; assay type: ADME, organism-based; details: in vivo
Summary of the method: (§4)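 Male rats were dosed orally at 10 mg/kg, with a parallel i.v. arm at 5 mg/kg. Plasma PK parameters were derived, including Cmax, Tmax, T1/2 and AUC0-∞, with oral bioavailability (F) reported against the i.v. arm.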

[12] = AUC (0 to infinity) in rat at 10 mg/kg, po; assay type: ADME, organism-based; set-up: route oral, time infinity, dose 10 mg/kg; details: in vivo
Summary of the method: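 Male rats dosed orally at 10 mg/kg; plasma exposure followed to give AUC0-∞ (i.v. arm at 5 mg/kg run alongside).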

[13] = Oral bioavailability in rat at 10 mg/kg; assay type: ADME, organism-based; details: in vivo; summary of the method: as §4
[14] = molecular target: Phosphatidylinositol 4,5-bisphosphate 3-kinase catalytic subunit gamma isoform (Homo sapiens) (UniProt P48736); assay: Inhibition of PI3Kgamma (unknown origin) transfected in human Rh30 cells assessed as reduction in AKT phosphorylation at Ser473 residue at 10XIC50 by western blot analysis; assay type: cell-based
Summary of the method: (§5)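 Rh30 cells ectopically expressing membrane-anchored, N-terminally myristoylated, constitutively active p110α, β, γ or δ. Akt phosphorylation assessed by Western blot; lysates made in RIPA buffer, equal protein heated at 95 °C for 10 min in SDS loading buffer.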

[15] = molecular target: Phosphatidylinositol 4,5-bisphosphate 3-kinase catalytic subunit delta isoform (Homo sapiens) (UniProt O00329); assay: Inhibition of PI3Kdelta (unknown origin) transfected in human Rh30 cells assessed as reduction in AKT phosphorylation at Ser473 residue at 10XIC50 by western blot analysis; assay type: cell-based; summary of the method: as §5
LoVo = assay: Antiproliferative activity against human LoVo cells assessed as reduction in cell viability after 72 hrs by sulforhodamine B assay; assay type: functional, cell-based; summary of the method: as §1
[16] = Toxicity in BALB/cA nude mouse xenografted with human SK-OV-3 cells assessed as blood glucose level at 5 to 20 mg/kg, po administered once a day for 18 days by glucose meter analysis; assay type: organism-based; details: in vivo, 432 h, dose 5-20 mg/kg/day, time 18 day; summary of the method: as §3
Homo sapiens [17] = species: Homo sapiens; assay: Selectivity index, ratio of IC50 for human PI3K p110beta/p85alpha to IC50 for human PI3Kalpha by HTRF assay
Summary of the method: (§6)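 The PI3K isoforms were assayed with an HTRF kit. Each enzyme was incubated in assay buffer containing 10 μM PIP2, and the reaction was started with ATP and run 30 min at room temperature. Stop solution and detection mix were then added and light emission was read. IC50 values were averages of at least 3 separate determinations, and each index is the ratio of IC50 values.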

Homo sapiens [18] = species: Homo sapiens; assay: Selectivity index, ratio of IC50 for human PI3K p110delta/p85alpha to IC50 for human PI3Kalpha by HTRF assay; summary of the method: as §6
Homo sapiens [19] = species: Homo sapiens; assay: Selectivity index, ratio of IC50 for human PI3Kgamma R459Q mutant to IC50 for human PI3Kalpha by HTRF assay; summary of the method: as §6
[20] = Inhibition of human PI3Kgamma R459Q mutant using PIP2 as substrate in presence of ATP measured after 30 mins by HTRF assay
PI3K p110 beta/p85 alpha = PI3K p110 beta/p85 alpha (Homo sapiens, UniProt P42338); assay: Inhibition of human PI3K p110beta/p85alpha using PIP2 as substrate incubated for 30 mins in presence of ATP measured after 30 mins by HTRF assay
Sequence of PI3K p110 beta/p85 alpha (P27986 whole entry): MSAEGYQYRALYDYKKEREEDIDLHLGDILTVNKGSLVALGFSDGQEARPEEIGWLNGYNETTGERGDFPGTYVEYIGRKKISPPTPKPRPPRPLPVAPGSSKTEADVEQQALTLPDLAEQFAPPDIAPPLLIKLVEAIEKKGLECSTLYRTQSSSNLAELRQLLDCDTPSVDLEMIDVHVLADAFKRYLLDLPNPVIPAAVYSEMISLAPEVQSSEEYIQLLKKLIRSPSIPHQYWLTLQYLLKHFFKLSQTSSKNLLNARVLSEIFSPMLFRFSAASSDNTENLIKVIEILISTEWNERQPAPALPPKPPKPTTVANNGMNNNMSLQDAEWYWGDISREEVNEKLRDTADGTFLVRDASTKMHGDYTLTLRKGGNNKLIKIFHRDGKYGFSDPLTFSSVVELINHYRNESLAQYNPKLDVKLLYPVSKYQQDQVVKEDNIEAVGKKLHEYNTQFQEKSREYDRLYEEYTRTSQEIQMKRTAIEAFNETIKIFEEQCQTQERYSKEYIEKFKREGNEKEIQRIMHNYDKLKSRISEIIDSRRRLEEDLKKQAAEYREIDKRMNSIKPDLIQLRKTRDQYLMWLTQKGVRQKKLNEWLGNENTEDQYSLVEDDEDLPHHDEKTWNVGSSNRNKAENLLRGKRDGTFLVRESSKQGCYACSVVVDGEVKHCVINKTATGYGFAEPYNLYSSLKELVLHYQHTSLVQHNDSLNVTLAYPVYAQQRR
Sequence of PI3K p110 beta/p85 alpha (P42338 whole entry): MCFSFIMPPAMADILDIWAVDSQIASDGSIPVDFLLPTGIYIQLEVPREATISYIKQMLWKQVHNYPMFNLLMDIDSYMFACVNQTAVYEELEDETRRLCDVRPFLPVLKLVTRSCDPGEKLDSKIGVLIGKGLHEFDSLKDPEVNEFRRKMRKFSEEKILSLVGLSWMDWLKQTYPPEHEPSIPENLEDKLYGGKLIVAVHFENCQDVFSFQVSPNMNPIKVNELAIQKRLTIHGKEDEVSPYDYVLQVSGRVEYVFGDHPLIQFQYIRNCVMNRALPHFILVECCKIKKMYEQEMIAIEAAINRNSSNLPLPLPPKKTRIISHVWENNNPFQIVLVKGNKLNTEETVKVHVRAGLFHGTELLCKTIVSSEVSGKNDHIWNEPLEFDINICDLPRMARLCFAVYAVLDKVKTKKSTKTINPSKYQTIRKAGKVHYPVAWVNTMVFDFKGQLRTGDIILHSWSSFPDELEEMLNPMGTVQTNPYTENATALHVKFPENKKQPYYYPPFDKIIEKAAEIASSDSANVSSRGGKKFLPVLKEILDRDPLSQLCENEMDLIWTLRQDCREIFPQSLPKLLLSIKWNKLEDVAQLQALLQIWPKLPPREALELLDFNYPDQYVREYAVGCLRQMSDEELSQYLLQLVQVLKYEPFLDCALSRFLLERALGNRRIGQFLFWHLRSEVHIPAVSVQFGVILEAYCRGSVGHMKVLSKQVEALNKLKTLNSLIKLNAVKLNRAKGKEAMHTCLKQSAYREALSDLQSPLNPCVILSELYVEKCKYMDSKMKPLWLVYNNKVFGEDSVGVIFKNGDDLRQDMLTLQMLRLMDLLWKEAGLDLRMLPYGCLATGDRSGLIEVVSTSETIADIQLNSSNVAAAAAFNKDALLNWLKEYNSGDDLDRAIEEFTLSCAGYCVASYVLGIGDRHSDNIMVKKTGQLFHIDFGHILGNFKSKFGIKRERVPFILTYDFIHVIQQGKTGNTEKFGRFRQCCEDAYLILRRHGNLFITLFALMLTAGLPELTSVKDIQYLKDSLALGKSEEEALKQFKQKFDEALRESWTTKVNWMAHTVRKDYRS

T1 sequence (P42336 whole entry, canonical isoform): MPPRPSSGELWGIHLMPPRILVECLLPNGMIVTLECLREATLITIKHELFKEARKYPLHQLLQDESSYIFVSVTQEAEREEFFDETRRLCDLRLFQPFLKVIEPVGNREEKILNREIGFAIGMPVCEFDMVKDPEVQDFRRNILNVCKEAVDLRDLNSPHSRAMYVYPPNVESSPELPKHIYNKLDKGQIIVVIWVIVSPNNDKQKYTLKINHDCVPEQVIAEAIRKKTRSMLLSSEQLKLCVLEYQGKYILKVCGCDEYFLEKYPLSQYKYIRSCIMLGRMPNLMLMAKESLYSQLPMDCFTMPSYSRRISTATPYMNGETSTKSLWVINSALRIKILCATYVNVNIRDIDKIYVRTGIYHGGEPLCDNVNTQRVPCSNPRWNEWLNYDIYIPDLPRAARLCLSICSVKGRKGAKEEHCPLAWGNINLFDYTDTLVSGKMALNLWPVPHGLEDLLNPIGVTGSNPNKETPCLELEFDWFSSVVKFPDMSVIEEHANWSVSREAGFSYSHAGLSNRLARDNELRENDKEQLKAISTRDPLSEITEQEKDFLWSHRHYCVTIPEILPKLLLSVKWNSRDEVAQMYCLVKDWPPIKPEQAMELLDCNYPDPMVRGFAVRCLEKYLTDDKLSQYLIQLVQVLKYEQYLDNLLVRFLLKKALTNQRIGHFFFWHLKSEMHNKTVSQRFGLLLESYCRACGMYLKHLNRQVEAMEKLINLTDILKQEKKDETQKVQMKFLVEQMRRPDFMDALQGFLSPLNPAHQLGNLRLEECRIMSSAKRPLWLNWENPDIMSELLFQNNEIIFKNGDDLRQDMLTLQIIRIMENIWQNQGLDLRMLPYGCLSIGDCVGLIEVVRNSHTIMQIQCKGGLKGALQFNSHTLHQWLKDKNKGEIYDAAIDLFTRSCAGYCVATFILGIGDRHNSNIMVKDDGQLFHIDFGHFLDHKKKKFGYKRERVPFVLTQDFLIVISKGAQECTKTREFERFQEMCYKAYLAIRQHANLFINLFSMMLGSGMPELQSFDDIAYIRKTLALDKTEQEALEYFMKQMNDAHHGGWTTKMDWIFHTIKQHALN
Sequence of RAF proto-oncogene serine/threonine-protein kinase (P04049 whole entry Y340D/Y341D, canonical isoform): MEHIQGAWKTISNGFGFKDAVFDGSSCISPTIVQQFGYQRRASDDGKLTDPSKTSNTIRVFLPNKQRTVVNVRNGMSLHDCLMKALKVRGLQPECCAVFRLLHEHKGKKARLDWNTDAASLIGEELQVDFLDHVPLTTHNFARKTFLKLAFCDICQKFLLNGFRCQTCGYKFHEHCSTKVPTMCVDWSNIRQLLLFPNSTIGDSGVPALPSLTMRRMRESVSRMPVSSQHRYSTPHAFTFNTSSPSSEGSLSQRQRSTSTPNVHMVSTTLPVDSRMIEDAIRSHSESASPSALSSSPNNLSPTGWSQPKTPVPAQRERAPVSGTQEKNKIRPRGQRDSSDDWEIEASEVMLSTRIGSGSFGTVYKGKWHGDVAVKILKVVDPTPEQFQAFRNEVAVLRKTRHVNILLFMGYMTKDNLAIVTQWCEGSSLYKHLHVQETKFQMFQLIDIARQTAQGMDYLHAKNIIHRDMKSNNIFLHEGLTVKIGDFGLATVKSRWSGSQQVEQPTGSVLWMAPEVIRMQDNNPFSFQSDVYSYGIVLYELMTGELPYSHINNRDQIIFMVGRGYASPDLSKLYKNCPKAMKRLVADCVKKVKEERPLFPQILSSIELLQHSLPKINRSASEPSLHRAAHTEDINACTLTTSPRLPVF
Sequence of Phosphatidylinositol 4,5-bisphosphate 3-kinase catalytic subunit delta isoform (Homo sapiens) (O00329 whole entry, canonical isoform): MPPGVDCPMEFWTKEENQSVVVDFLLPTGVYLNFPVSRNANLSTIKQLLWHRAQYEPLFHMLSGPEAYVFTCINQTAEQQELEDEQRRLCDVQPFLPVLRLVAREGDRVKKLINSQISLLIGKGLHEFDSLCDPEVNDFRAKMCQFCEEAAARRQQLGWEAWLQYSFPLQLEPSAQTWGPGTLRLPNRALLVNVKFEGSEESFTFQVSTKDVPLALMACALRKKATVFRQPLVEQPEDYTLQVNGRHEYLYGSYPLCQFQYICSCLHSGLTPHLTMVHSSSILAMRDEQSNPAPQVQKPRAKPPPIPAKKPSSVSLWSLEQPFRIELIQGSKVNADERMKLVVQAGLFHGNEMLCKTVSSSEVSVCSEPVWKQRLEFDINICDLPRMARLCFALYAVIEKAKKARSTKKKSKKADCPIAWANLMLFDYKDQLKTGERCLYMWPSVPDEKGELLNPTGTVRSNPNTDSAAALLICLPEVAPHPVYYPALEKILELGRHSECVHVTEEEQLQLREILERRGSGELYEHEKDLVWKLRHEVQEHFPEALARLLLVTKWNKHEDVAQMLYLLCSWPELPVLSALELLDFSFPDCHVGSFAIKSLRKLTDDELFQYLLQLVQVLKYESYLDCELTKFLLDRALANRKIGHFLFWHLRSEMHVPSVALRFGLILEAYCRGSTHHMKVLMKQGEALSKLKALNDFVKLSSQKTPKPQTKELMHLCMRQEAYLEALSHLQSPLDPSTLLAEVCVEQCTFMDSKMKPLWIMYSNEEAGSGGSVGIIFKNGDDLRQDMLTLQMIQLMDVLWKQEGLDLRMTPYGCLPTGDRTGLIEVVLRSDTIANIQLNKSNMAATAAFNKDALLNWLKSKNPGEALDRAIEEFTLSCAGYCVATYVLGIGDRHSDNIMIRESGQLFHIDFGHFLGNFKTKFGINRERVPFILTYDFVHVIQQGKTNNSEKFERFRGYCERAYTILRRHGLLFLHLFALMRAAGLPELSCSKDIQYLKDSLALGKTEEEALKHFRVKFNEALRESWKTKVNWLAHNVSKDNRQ

IC50 [1]: 0.0059 µM
IC50 [2]: 1 µM
inhibition [3]: Dose-dependent effect
IC50 (MDA-MB-231): < 1 µM
CLint scaled [8]: 2.37 L/h/kg
CLint scaled [9]: 1.29 L/h/kg
Cmax [10]: 0.832 µg/mL
Tmax [11]: 52.5 min
AUC(0-inf) [12]: 2.75 µg·h/mL
bioavailability [13]: 36.9%
inhibition [14]: Active
inhibition [15]: Active
IC50 (LoVo): < 1 µM
Ratio IC50 (Homo sapiens [17]): 101
Ratio IC50 (Homo sapiens [18]): 13
Ratio IC50 (Homo sapiens [19]): 38
IC50 [20]: 0.225 µM
IC50 (PI3K p110 beta/p85 alpha): 0.598 µM
SMILES: COC(=O)Nc1cc(C(F)(F)F)c(-c2nc(N3CCOCC3)c3cc(CN4CCN(S(C)(=O)=O)CC4)cn3n2)cn1 [RISOVALISIB]
Activity (SK-OV-3 [4]): 67.4%
Activity (SK-OV-3 [5]): 48.1%
Activity (SK-OV-3 [6]): 37%
Activity [7]: Non-Toxic
Activity [16]: Non-Toxic
